Screens deposited in PubChem BioAssay by Broad Institute.
A selection: hits, their analogues and other compounds. The true share with any hit is near 3.1%.
T cruzi inh – inhibitors of intracellular T. cruzi growth, primary screen, luminescence, NIH3T3 host cells. T. cruzi beta-gal in NIH3T3, 90 h. inhibition, % (concentration not given with the values). actives 1.4% (n = 300,000);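 active means mean inhibition across valid replicates above about 55%, limit read from the data; inconclusive means mean below that limit but half or more replicates reach it; inactive means mean below it, under half of replicates reach it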;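 further: signal also drops with host cell toxicity which is not excluded here; 0% = plate median of DMSO wells and 100% = zero luminescence signal; higher percent means less beta-gal luminescence so fewer parasites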
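Test system: β-gal T. cruzi (Tulahuen C4) inside NIH/3T3 cells / Quantity: 5,000 cells/well / Measured by: luminescence from GalScreen with 0.05% NP40, read after 60 min / Medium: DMEM plus 2% FBS / Measure: parasite load inhibition, % / Reagent: Tulahuen C4 trypomastigotes, 5000/well / Schedule: co-culture of at least 90 h after 3 h attachment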
Beta cell apopt – inhibitors of cytokine-induced beta cell apoptosis, primary screen, luminescence. INS-1E cytokine-induced death, ATP luminescence, 48 h; percent of positive-control rescue, neutral wells zero. protection from apoptosis, % (test concentration not listed). actives 0.8% (n = 300,000). AID 435005, 2010;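 active means Every replicate reaches about 75%, or at least half do and their mean reaches it too, limit read from the data; inconclusive means At least half of replicates reach the limit but their mean does not; inactive means Under half of replicates reach the limit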;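 further: 0% = cytokine-treated negative control wells and 100% = positive control rescue; higher means more ATP so stronger rescue from cytokine killing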
Calb FLC – C. albicans growth inhibition with fluconazole, primary screen, CaCi-2 strain, Alamar Blue fluorescence; C. albicans CaCi-2 + fluconazole, 48 h; AID 1979, 2009; actives 0.57% (n = 300,000); growth inhibition, % (no concentration beside the values);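 active means growth inhibition above about 58% in most replicates, limit read from the data, passing the limit was not always enough; inconclusive means exactly half the replicates above a set limit; inactive means most replicates below a set limit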;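 further: all wells also contain fluconazole at 8 µg/ml as a sub-toxic cotreatment; 0% = median of DMSO wells and 100% = median of geldanamycin control wells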
CSC inhib – cancer stem cell viability inhibitors, primary screen, luminescence; actives 1.1% (n = 300,000); inhibition, % at 7.5 µM; cancer stem cell-like cells viability; in the data active means inhibition above about 75%; inconclusive means no clear call, values can overlap the other calls; tested in HMLE shEcad cells
HIF activator – HIF pathway transcriptional activators, primary screen, cell-based, U2OS HRE-luciferase, luminescence; U2OS HRE-luciferase reporter; normalized: DMSO 0%, desferrioxamine 100%; activation, % at 7.5 µM (by protocol); actives 0.32% (n = 300,000); AID 1910, 2009;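 active means mean activation of at least 10% of the iron chelator positive control signal, with at least half of replicates also reaching 10%; inconclusive means mean and replicate majority disagree about reaching 10%; inactive means mean and most replicates under 10%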
PolyA inhibitor – polyadenylation inhibitors in yeast reporter cells, primary screen, luminescence, S. cerevisiae. S. cerevisiae SKY197-pL101 polyadenylation reporter, beta-gal luminescence; efflux-impaired pdr1/pdr3 knockout yeast; score 100 = 6 SD above DMSO. activity score, % at 12 µM. actives 0.02% (n = 300,000). AID 1875, 2009;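 active means lowest replicate activity score at least 50, where 100 means six control SD above control mean; inconclusive means lowest score under 50 but half or more replicates reach 50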;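 further: yeast exposed to compound for 9 h at 30 °C; higher score means more reporter readthrough which indicates perturbed polyadenylation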
* marks the source's active call; other numbers are inactive results; ? = inconclusive; . = no result given; ! = a repeat was not active.

SMILES | T cruzi inh | Beta cell apopt | Calb FLC | CSC inhib | HIF activator | PolyA inhibitor
Cc1ccc(OC/C(O)=C(\C#N)c2nc3ccccc3s2)cc1 | -35 | 11 | 53 | 78* | 0 | 16
Cc1c(C(=O)Nc2ccc(-c3nnc4n3CCCCC4)cc2)oc2ccc(Br)cc12 | 61* | 15 | 0 | -3 | 1 | 13
Cc1cccc2sc(N(CCCN(C)C)C(=O)c3ccc4ncsc4c3)nc12 | 38 | -7 | -26 | 2 | 2 | 18
CCCN(C(=O)C(=O)Nc1ccc2nc3n(c(=O)c2c1)CCCCC3)c1ccc(OCC)cc1 | -2 | 11 | 19 | -18 | 0 | -11
Cc1sc2ncnc(N3CCC(C)CC3)c2c1C | -5 | 3 | 1 | 4 | -3 | -14
C=CCN1C(=O)N/C(=C/c2ccc(N3CCOCC3)o2)C1=O | 48 | 109* | 67 | 15 | 0 | 0
COc1ccc(C(=O)Nc2ccccc2)cc1NC(=O)c1ccc([N+](=O)[O-])cc1 | 61* | 11 | 15 | -9 | 1 | -1
Cc1ccc2c(c1)[nH]c1c(N3CCN(Cc4ccccc4)CC3)ncnc12 | -21 | 113* | 30 | 13 | -1 | 11
COc1ccc(-c2ccc(CO)o2)cc1N | -22 | 2 | 29 | 2 | 0 | 20
CN(C)CCCNS(=O)(=O)c1ccc(N2CCC(c3ccc(Cl)cc3)=N2)cc1 | 72* | 12 | -1 | 112* | -8 | -5
Cc1ccc(C)c(N2CCN(C(=O)CCS(=O)(=O)c3ccc4c(c3)NC(=O)C(C)S4)CC2)c1 (stereo not drawn) | -16 | 33 | -10 | -8 | 0 | 0
O=C(Oc1c(-c2ccccc2)c(=O)n2c3c(cccc13)CC2)c1cccc([N+](=O)[O-])c1 | 0 | 1 | -2 | 10 | -1 | 67*
Cc1cccn2c(=O)c3cc(C(=O)NC4CCCCC4)c(=N)n(Cc4ccccc4)c3nc12 | 58* | 12 | -3 | 10 | 0 | 7
CN1CCC(NC(=O)Nc2ccc(Br)cc2)CC1 | 61* | 1 | -2 | -23 | 0 | 17
CCOC(=S)SCC(=O)Nc1nc(-c2ccc(Br)cc2)cs1 | 53 | 28 | -8 | 85* | 1 | -10
CCc1ccc(-c2cc(C(=O)O)c3ccccc3n2)s1 | -6 | 7 | -10 | 8 | 2 | -4
Cc1ccc(SCCN2CCN(C)CC2)cc1 | 64* | -2 | -5 | 10 | 0 | 20
CN(C(=O)c1ccc(Br)o1)C1CCCCC1 | -22 | -5 | 3 | -8 | 1 | -16
COc1ccc(C(=O)N/C(=C/c2ccco2)C(=O)NC2CCS(=O)(=O)C2)cc1 (stereo not drawn) | -14 | -1 | 1 | 7 | 0 | -15
C=C(C)C1Cc2c(C)nn(-c3ccccc3)c2C1 (stereo not drawn) | -16 | -1 | -6 | 4 | 0 | 10
CCc1c(C2(O)CCCCC2)[nH]c2c(C(=O)OC)cc(Cl)cc12 | 21 | -1 | -3 | 105* | 1 | 9
COc1ccc(NC(=O)Nc2nc3c(s2)CCCC3)cc1 | 19 | 7 | 80* | 26 | 2 | 6
Cc1cccc(C(=O)NC(=S)NCc2ccccc2)c1 | -8 | 1 | 2 | 1 | 1 | 5
COc1ccc2cc(/C(C)=N/NC(=O)c3cc(-c4cccnc4)nc4ccccc34)ccc2c1 | -13 | -3 | 4 | -12 | 0 | -1
CC(C)(C)c1ccc(NC(=O)Nc2ccc(OCC(=O)N3CCOCC3)cc2)cc1 | 7 | 0 | -8 | 5 | 2 | 4
SMILES | T cruzi inh | Beta cell apopt | Calb FLC | CSC inhib | HIF activator | PolyA inhibitor
CCOc1cc(S(=O)(=O)N2CCC(Cc3ccccc3)CC2)c(OCC)cc1-n1cnnn1 | 67* | 12 | 27 | 17 | 0 | ?
COc1ccc(-c2cc3nc(C)n(N)c(=O)c3s2)cc1 | -4 | 53 | -11 | 97* | -6 | -22
COc1ccc2cc3[n+](cc2c1OC)CCc1cc2c(cc1-3)OCO2 | 52 | 79*! | 71 | -4 | -4 | 7
O=S(=O)(c1ccc(Cl)cc1)N1CCN(c2ncnc3sccc23)CC1 | . | 83* | . | 12 | . | .
Cc1ccc(NS(=O)(=O)c2ccc(NC(=O)CN(c3cc([N+](=O)[O-])ccc3C)S(C)(=O)=O)cc2)c(C)c1 | 51 | 106* | 11 | -5 | -1 | 8
COc1ccc(OCC(O)Cn2cnc(-c3ccc(Br)cc3)c2)cc1 (stereo not drawn) | -9 | 7 | 3 | 0 | 0 | -20
COc1ccc(-c2cc(C(F)(F)F)nc(SCC(=O)NCCCN3CCOCC3)n2)cc1 | -3 | -8 | -3 | -1 | 0 | -14
COc1cnc(-c2ccccn2)nc1N(C)C | 48 | 81* | 6 | 45 | 78* | -1
C/C(=N\NC(=O)c1ccn(C)n1)c1cccc(NC(=O)c2ccc(C)s2)c1 | 2 | 10 | ? | -13 | 3 | -4
CCN(CC)c1nc(C#N)nc(N(CC)CC)n1 | 7 | . | -4 | . | 0 | 1
C=CCn1c(O)c(N=NC(=S)Nc2ccccc2C)c2cc(S(=O)(=O)N3CCOCC3)ccc21 | 40 | 55 | 106* | 31 | 0 | 4
COc1ccc(-c2cc(C(=O)Nc3cccc(S(=O)(=O)NCc4ccco4)c3)c3ccccc3n2)cc1OC | 60* | 11 | -2 | . | 0 | -6
Cc1ccc(CN2C(=O)/C(=C\c3ccc(C(=O)NCc4cccnc4)cc3)Oc3ccccc32)cc1 | -7 | 99* | 1 | 108* | 0 | 0
O=C(COc1ccc(F)cc1)Nc1nnc(S(=O)(=O)N2CCCC2)s1 | 1 | -4 | -14 | 1 | 0 | ?
CCOC(=O)c1sc2nc(N3CCOCC3)c3c(c2c1N)CCCC3 | 32 | -4 | -5 | 1 | 0 | 1
CCN(CC)C(=O)NC1CC(=O)N(c2ccc(OC)cc2)C1 (stereo not drawn) | -16 | 1 | 11 | -18 | 0 | 5
CN(C)c1cccc(C(=O)NCCCSc2ccccc2)c1 | -3 | -8 | -11 | 2 | 1 | 2
Cc1ccc(N/N=C/c2c(O)cc(C)oc2=O)cc1 | 12 | -3 | -14 | 64 | 0 | 2
CN(C)S(=O)(=O)Oc1ccsc1C(=O)Nc1ccccc1Cl | 18 | -3 | 12 | 33 | 0 | -14
CC(C)(C)OC(=O)NCCCC[C@@H](C(=O)NCCCCCCCCCCC(=O)N1CCN(C(=O)OC(C)(C)C)CC1)n1cc(CCO)nn1 | 25 | 21 | 3 | -28 | -4 | 10
CC(C)COc1ccc(C(=O)Nc2scc(-c3ccc(Cl)cc3Cl)c2C(N)=O)cc1 | 55* | 25 | ? | 44 | 0 | -5
S=C(CN1CCCC1=S)NCCc1ccccc1 | -12 | -6 | 2 | -3 | 0 | -8
CN1CCC(N(C)S(=O)(=O)c2ccc(NC(=O)COc3ccc(F)cc3Cl)cc2)CC1 | 43 | -3 | -18 | . | -1 | ?
